Measured values: ChEMBL document CHEMBL1142981, “Identification and synthesis of a novel selective partial PPARdelta agonist with full efficacy on lipid metabolism in vitro and in vivo” (J Med Chem, 2007)
Activity calls are given as the source filed them. No cut-off for these calls is given here.

How the values were obtained:
Mus musculus [1] = test: Decrease in LDL level in human ApoB100/CETP transgenic mouse at 10 mg/kg, po after 6 weeks relative to control; type: functional; parameters: scale not given: the % may be the effect or the level left
[2] = Plasma Cmax in Sprague-Dawley rat at 2.06 mg/kg, po; type: ADME, organism-based; parameters: dose 2.06 mg/kg, route oral
In short: (§1)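 Male SD rats received a single p.o. or i.v. dose (n = 8 per route) in 5% ethanol, 10% HPCD and phosphate buffer, pH 7.5-8.0. At 5, 15, 30, 60, 90, 120, 240 and 360 min one rat was sacrificed per time point. EDTA plasma was assayed by high turbulence LC-MS/MS. Cmax and bioavailability were taken from oral dosing; volume of distribution is at steady state.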

[3] = biological target: T1, Peroxisome proliferator-activated receptor alpha (Homo sapiens) (UniProt Q07869); test: Activity at human liver PPAR alpha expressed in HEK293 cells by GAL4 transactivation assay relative to NNC61-4655; type: cell-based
T1 sequence (whole entry): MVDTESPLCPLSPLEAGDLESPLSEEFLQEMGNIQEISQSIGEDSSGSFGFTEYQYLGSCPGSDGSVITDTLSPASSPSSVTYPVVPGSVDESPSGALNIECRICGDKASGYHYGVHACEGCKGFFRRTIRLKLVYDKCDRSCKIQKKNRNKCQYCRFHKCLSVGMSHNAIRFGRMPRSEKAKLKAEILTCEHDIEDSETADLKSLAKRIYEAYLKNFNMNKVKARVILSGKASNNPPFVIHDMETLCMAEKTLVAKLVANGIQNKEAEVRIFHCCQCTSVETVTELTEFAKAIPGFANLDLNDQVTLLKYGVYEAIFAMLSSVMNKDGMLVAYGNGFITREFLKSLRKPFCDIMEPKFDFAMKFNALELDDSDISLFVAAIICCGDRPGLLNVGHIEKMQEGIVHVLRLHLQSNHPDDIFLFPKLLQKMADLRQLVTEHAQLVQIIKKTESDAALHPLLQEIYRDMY

[4] = biological target: T2, Peroxisome proliferator-activated receptor gamma (Mus musculus) (UniProt P37238); test: Agonist activity at mouse PPAR gamma expressed in HEK293 cells up to 30 uM by PPAR-GAL4 transactivation assay; type: functional, cell-based
T2 sequence (whole entry): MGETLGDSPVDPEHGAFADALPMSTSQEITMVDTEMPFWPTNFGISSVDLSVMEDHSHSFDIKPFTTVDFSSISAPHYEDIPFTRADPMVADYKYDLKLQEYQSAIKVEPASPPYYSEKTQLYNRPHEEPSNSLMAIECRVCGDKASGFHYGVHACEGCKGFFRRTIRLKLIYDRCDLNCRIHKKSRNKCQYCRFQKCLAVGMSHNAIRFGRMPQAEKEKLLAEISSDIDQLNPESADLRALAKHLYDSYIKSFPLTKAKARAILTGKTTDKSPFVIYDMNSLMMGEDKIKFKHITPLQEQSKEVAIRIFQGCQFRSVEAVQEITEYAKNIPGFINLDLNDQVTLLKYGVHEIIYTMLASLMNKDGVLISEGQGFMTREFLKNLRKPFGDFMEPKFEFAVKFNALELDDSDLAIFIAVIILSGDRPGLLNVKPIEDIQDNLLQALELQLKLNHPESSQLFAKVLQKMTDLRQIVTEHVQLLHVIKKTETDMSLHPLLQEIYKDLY

Mus musculus [5] = test: Increase in HDL level in human ApoB100/CETP transgenic mouse at 5 mg/kg, po after 6 weeks relative to control; type: functional
[6] = biological target: T3, Peroxisome proliferator-activated receptor alpha (Mus musculus) (UniProt P23204); test: Agonist activity at mouse PPAR alpha expressed in HEK293 cells up to 30 uM by PPAR-GAL4 transactivation assay; type: functional, cell-based
T3 sequence (whole entry): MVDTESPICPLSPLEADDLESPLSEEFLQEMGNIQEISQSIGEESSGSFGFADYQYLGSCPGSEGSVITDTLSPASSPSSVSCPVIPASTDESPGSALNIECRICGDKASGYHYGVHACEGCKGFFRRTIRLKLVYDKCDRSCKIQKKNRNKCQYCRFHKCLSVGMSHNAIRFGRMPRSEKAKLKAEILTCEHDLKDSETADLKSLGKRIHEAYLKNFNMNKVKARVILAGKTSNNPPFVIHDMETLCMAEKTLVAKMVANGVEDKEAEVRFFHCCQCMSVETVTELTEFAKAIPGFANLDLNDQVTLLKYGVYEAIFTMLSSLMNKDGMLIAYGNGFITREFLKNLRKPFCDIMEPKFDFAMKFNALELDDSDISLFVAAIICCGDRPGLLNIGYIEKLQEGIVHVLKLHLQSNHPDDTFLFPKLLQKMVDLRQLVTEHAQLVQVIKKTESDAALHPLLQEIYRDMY

[7] = biological target: T4, Peroxisome proliferator-activated receptor alpha (Homo sapiens, UniProt Q07869); test: Activity at human liver PPAR alpha expressed in HEK293 cells by PPAR-GAL4 transactivation assay; type: cell-based
T4 sequence (Q07869 whole entry): T1 sequence (whole entry)

[8] = Half life in Sprague-Dawley rat at 2.06 mg/kg, po; type: ADME, organism-based; parameters: dose 2.06 mg/kg, route oral; conditions: in vivo
In short: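 Male SD rats dosed once i.v. or p.o. (n = 8 per route), vehicle 5% ethanol, 10% HPCD, phosphate buffer pH 7.5-8.0. One animal sacrificed at each of 5, 15, 30, 60, 90, 120, 240 and 360 min; EDTA plasma analysed by high turbulence LC-MS/MS. Each data point represents one animal.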

[9] = biological target: T5, Peroxisome proliferator-activated receptor gamma (Homo sapiens, UniProt P37231); type: cell-based, HEK293
T5 sequence (P37231 whole entry): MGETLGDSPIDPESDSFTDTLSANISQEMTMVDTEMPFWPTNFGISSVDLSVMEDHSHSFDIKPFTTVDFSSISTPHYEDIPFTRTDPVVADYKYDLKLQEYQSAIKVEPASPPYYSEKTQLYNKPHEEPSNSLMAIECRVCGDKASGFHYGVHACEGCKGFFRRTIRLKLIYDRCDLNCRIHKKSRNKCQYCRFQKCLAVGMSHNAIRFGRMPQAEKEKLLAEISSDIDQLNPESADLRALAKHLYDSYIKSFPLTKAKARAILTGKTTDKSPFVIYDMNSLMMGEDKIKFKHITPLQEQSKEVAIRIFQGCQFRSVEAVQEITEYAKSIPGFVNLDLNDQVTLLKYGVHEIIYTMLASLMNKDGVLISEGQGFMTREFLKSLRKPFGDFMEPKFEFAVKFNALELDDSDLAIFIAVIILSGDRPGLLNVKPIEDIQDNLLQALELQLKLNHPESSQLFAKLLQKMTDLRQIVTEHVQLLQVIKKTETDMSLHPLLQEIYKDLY

Mus musculus [10] = test: Decrease in HbA1c level in human ApoB100/CETP transgenic mouse at 5 mg/kg, po after 6 weeks relative to control; type: functional; parameters: scale not given: the % may be the effect or the level left
Mus musculus [11] = test: Increase in total cholesterol level in human ApoB100/CETP transgenic mouse at 20 mg/kg, po after 6 weeks relative to control; type: functional
[12] = Volume of distribution in Sprague-Dawley rat at 1.06 mg/kg, iv; type: ADME, organism-based; parameters: dose 1.06 mg/kg, route intravenous; conditions: in vivo, read-out: Vss; in short: as §1
Mus musculus [13] = test: Decrease in glucose level in human ApoB100/CETP transgenic mouse at 5 mg/kg, po after 6 weeks relative to control; type: functional; parameters: scale not given: the % may be the effect or the level left

Cmax [2]: 508 ng/mL | Efficacy [3]: > 12% | Activity [4]: inactive | Activity [6]: inactive | EC50 [7]: > 10 µM | half-life [8]: 59 min | EC50 [9]: > 10 µM | Vd [12]: 0.3 L/kg
SMILES: O=C(O)COc1ccc(SCC=C(c2ccc(Br)cc2)c2ccc(Br)cc2)cc1Cl
Activity (Mus musculus [1]): 12% | Activity (Mus musculus [5]): 24% | Activity (Mus musculus [10]): 4% | Activity (Mus musculus [11]): 2% | Activity (Mus musculus [13]): 3%
